Measured values gathered from unrelated publications.
Compare with care: the assays were run in different laboratories.
CDK5: Cyclin-dependent kinase 5 (CDK5, Homo sapiens, UniProt Q00535)
CDK5 with p25: Cyclin-dependent kinase 5, with p25 (CDK5, Homo sapiens, UniProt Q00535)
CDK5 with p35: Cyclin-dependent kinase 5, with p35 (CDK5, Homo sapiens, UniProt Q00535)

C[C@H](c1ccnc(Nc2nc3ccc(-c4cc(N(C)C)ncn4)cc3[nH]2)c1)N1CCN(C(=O)CC(F)(F)F)CC1 — remaining binding (CDK5; cell-free assay, competition with immobilised ligand; 0.1 µM): 86%
Cc1ccc(NC(=O)c2ccc(C)c(C(F)(F)F)c2)cc1C#Cc1nn(C2CCC(O)CC2)c2ncnc(N)c12 (centres unmarked) — remaining signal (CDK5 with p25; cell-free assay; 10 µM): 87%
CC(C)c1ccc(NC(=O)c2cccs2)c(-c2nc3ccccc3[nH]c2=O)c1 — activity vs control (CDK5 with p35; enzyme activity, inhibitor; 1 µM): 103%
Nc1nc(Nc2ccc(S(N)(=O)=O)cc2)nn1C(=O)c1c(F)cccc1F — remaining signal (CDK5 with p35; cell-free assay; 0.5 µM): 0.212%
CC[C@H](C)[C@H](NC(=O)[C@H](CCC(N)=O)NC(=O)[C@H](CC(C)C)NC(=O)[C@H](CCSC)NC(=O)[C@H](CCCCN)NC(=O)[C@H](CO)NC(=O)[C@H](CO)NC(=O)[C@H](CCSC)NC(=O)[C@H](CC(C)C)NC(=O)[C@H](CC(N)=O)NC(=O)[C@@H](NC(=O)[C@@H](NC(=O)[C@H](CO)NC(=O)[C@H](CC(C)C)NC(=O)[C@H](CS)NC(=O)[C@H](CCCNC(=N)N)NC(=O)[C@H](CC(=O)O)NC(=O)[C@H](Cc1c[nH]c2ccccc12)NC(=O)[C@H](Cc1ccccc1)NC(=O)[C@H](C)NC(=O)[C@H](CCC(=O)O)NC(=O)[C@@H](N)CCCCN)C(C)C)[C@@H](C)CC)C(=O)N[C@@H](CC(N)=O)C(=O)N[C@@H](C)C(=O)O — remaining activity (CDK5 with p25; enzyme activity, inhibitor, radiometric; 10 µM, 20 min): 87%
Cc1c(NC(=O)c2cc(C(N)=O)nc3cc(F)ccc23)c(C(F)(F)F)nn1Cc1ccc(C#N)cc1 — remaining binding (CDK5; cell-free assay, competition with immobilised ligand; 1 µM): 100%
N[C@H]1CCN(c2nccc(-c3cnn4ncccc34)n2)C1 — remaining binding (CDK5; binding; 1 µM): 100%
NS(=O)(=O)c1cc(NC(=O)Cc2ccccc2)ccc1Oc1cccc(Cl)c1 — remaining binding (CDK5; cell-free assay, competition with immobilised ligand; 1 µM): 61%
Oc1ccc(-c2nc(-c3ccncc3)c(-c3ccc(F)cc3)[nH]2)cc1 — remaining signal (CDK5 with p35; cell-free assay; 0.5 µM): 97.3%
CNC(=O)c1ccc(Nc2ncc(C(F)(F)F)c(NCc3nccnc3N(C)S(C)(=O)=O)n2)cc1 — remaining binding (CDK5; cell-free assay, competition with immobilised ligand; 0.1 µM): 81%
Cc1cc(NC(=O)c2cccc3cc(-c4cccc5[nH]nc(N)c45)ccc23)ccc1F — activity vs control (CDK5 with p35; enzyme activity, inhibitor; 0.1 µM): 103%
N#CCCc1ccc2c(c1)-c1[nH]c3ccc([N+](=O)[O-])cc3c1CC(=O)N2 — remaining signal (CDK5 with p35; cell-free assay; 0.5 µM): 2.6%
CN(C)C1CCN(CC#Cc2nn(C3CCCC3)c3nc(NCc4ccccc4)ncc23)C1 (centres unmarked) — inhibition (CDK5 with p25; enzyme activity, inhibitor, FRET; 1 µM): 3%
N#Cc1ccc(Nc2ccc3[nH]c(=O)[nH]c3c2)c(Cl)c1 — remaining binding (CDK5; cell-free assay, competition with immobilised ligand; 1 µM): 100%
Nc1ncnc2occ(-c3ccc(NC(=O)Nc4cc(C(F)(F)F)ccc4F)cc3)c12 — remaining signal (CDK5; cell-free assay, inhibitor; 20 µM): 0.55%
Cc1ccc(C(=O)NCc2ccsc2)cc1C#Cc1cn(C(C)C)c2ncnc(N)c12 — activity vs control (CDK5 with p25; enzyme activity, inhibitor; 1 µM): 95%
O=C1NC(=O)c2cc(Nc3ccc(F)cc3)c(Nc3ccc(F)cc3)cc21 — remaining signal (CDK5 with p35; cell-free assay; 0.5 µM): 98.5%
CC(=O)c1c(NS(C)(=O)=O)c2cc(-c3ccc(Cl)cc3)c(-c3ccc(Cl)cc3Cl)nc2n(C)c1=O — remaining binding (CDK5; cell-free assay, competition with immobilised ligand; 1 µM): 100%
O=C1Nc2ccc(Cl)cc2C1=Cc1cc(Cl)c(O)c(Cl)c1 — remaining signal (CDK5 with p35; cell-free assay; 0.5 µM): 94.5%
CCCOc1ccc(OC)c(F)c1C(=O)c1ccc(C(=O)N[C@@H]2CNC[C@H]2NC(=O)c2ccc3[nH]ncc3c2)cc1 — remaining activity (CDK5 with p25; enzyme activity, inhibitor; 0.75 µM): 85%
